Our source for the PFA and ED50 values is ChEMBL document CHEMBL1124808, “The synthesis and antiallergy activity of 1-(aryloxy)-4-(4-arylpiperazinyl)-2-butanol derivatives” (1990).

Assay [1] has as its system Rattus norvegicus. The experiment in a line: Percent change in volume of foot edema of test compound to that of positive control was determined at a dose of 31.6 mg/kg in rat; -41/-61. Format: functional.
Assay [2] has as its system Rattus norvegicus. The experiment in a line: Percent change in volume of foot edema of test compound to that of positive control was determined at a dose of 31.6 mg/kg in rat; -90/-83. Format: functional.
In assay [3] the test system is Rattus norvegicus. The experiment in a line: Percent change in volume of foot edema of test compound to that of positive control was determined at a dose of 3.16 mg/kg in rat; -32/-78. Format: functional.
Assay [4] concerns Rattus norvegicus. The experiment in a line: Percent change in volume of foot edema of test compound to that of positive control was determined at a dose of 10 mg/kg in rat; -46/-83. Format: functional.
The subject of assay [5] is Rattus norvegicus. In words: Percent change in volume of foot edema of test compound to that of positive control was determined at a dose of 10 mg/kg in rat; -15/-73. Format: functional.
Assay [6] has as its system Rattus norvegicus. The experiment in a line: Percent change in volume of foot edema of test compound to that of positive control was determined at a dose of 31.6 mg/kg in rat; -64/-73. Format: functional.
In assay [7] the test system is Rattus norvegicus. The experiment in a line: Percent change in volume of foot edema of test compound to that of positive control was determined at a dose of 31.6 mg/kg in rat; -25/-93.
Assay [8] deals with Rattus norvegicus. The experiment in a line: Percent change in volume of foot edema of test compound to that of positive control was determined at a dose of 10 mg/kg in rat; -39/-72. Format: functional.
Assay [9] has as its system Rattus norvegicus. In words: Percent change in volume of foot edema of test compound to that of positive control was determined at a dose of 31.6 mg/kg in rat; -57/-83. Format: functional.
The subject of assay [10] is Rattus norvegicus. The experiment in a line: Percent change in volume of foot edema of test compound to that of positive control was determined at a dose of 10 mg/kg in rat; -41/-59. Format: functional.
The test system of assay [11] is Rattus norvegicus. The experiment in a line: Percent change in volume of foot edema of test compound to that of positive control was determined at a dose of 31.6 mg/kg in rat; -77/-67. Format: functional.
For assay [12], the system named is Rattus norvegicus. The experiment in a line: Percent change in volume of foot edema of test compound to that of positive control was determined at a dose of 31.6 mg/kg in rat; -42/-81. Format: functional.
Assay [13] deals with Rattus norvegicus. In words: Percent change in volume of foot edema of test compound to that of positive control was determined at a dose of 3.16 mg/kg in rat; -8/-67. Format: functional.
For another assay, the species on record is Cavia porcellus. The experiment in a line: Dose that protects 50% of guinea pig from collapse was determined in guinea pig anaphylaxis assay. Format: functional. The note with it: read-out: PD50. The method in brief:
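Guinea pigs dosed by gavage (10 mL/kg) with compound in 0.5% Tween 80/water; reference theophylline 100 mg/kg po. At 1–24 h, exposed in chamber to aerosolized 1% (w/v) egg albumin at 10 L air/min for up to 5 min; protected if no collapse within 5 min. PD50 by Litchfield and Wilcoxon.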

In assay [14] the test system is Rattus norvegicus. The experiment in a line: Percent change in volume of foot edema of test compound to that of positive control was determined at a dose of 10 mg/kg in rat; -73/-59. Format: functional.
Assay [15] has as its system Rattus norvegicus. The experiment in a line: Percent change in volume of foot edema of test compound to that of positive control was determined at a dose of 31.6 mg/kg in rat; -87/-67. Format: functional.
The test system of assay [16] is Rattus norvegicus. The experiment in a line: Percent change in volume of foot edema of test compound to that of positive control was determined at a dose of 10 mg/kg in rat; -54/-72. Format: functional.
For assay [17], the system named is Rattus norvegicus. The experiment in a line: Percent change in volume of foot edema of test compound to that of positive control was determined at a dose of 31.6 mg/kg in rat; -60/-74. Format: functional.
In assay [18] the test system is Rattus norvegicus. The experiment in a line: Oral Antiallergic activity in the passive foot anaphylaxis (PFA) assay of various amines at the dose of 3.16 mg/kg; -4/-78. Format: functional.
Assay [19] relates to Rattus norvegicus. The experiment in a line: Percent change in volume of foot edema of test compound to that of positive control was determined at a dose of 10 mg/kg in rat; -36/-88. Format: functional.
In assay [20] the test system is Rattus norvegicus. In words: Percent change in volume of foot edema of test compound to that of positive control was determined at a dose of 31.6 mg/kg in rat; -79/-81. Format: functional.
Assay [21] deals with Rattus norvegicus. The experiment in a line: Percent change in volume of foot edema of test compound to that of positive control was determined at a dose of 10 mg/kg in rat; -40/-81. Format: functional.
The subject of assay [22] is Rattus norvegicus. In words: Percent change in volume of foot edema of test compound to that of positive control was determined at a dose of 31.6 mg/kg in rat; -56/-65. Format: functional.
Assay [23] relates to Rattus norvegicus. In words: Percent change in volume of foot edema of test compound to that of positive control was determined at a dose of 3.16 mg/kg in rat; -20/-78. Format: functional.
The subject of assay [24] is Rattus norvegicus. The experiment in a line: Percent change in volume of foot edema of test compound to that of positive control was determined at a dose of 10 mg/kg in rat; -49/-81. Format: functional.
For assay [25], the system named is Rattus norvegicus. In words: Percent change in volume of foot edema of test compound to that of positive control was determined at a dose of 31.6 mg/kg in rat; -27/-65. Format: functional.
The subject of assay [26] is Rattus norvegicus. In words: Percent change in volume of foot edema of test compound to that of positive control was determined at a dose of 31.6 mg/kg in rat; -87/-83. Format: functional.
In assay [27] the test system is Rattus norvegicus. The experiment in a line: Percent change in volume of foot edema of test compound to that of positive control was determined at a dose of 10 mg/kg in rat; -38/-88. Format: functional.

`CN(CCC(O)COc1ccccc1)CCN(C)c1ccccc1.O=C(O)C(=O)O` (centres undefined): the PFA in the assay on Rattus norvegicus [1] is given as -41.

Consider `Cl.NC(=O)c1ccc(OCC(O)CCN2CCN(c3ccccc3)CC2)cc1` (centres undefined), for which the PFA was -90 with Rattus norvegicus [2], -32 with Rattus norvegicus [3] and -46 with Rattus norvegicus [4].

With `Cl.Cl.N#Cc1ccc(OCC(O)CCN2CCN(c3ccccc3)CC2)cc1` (centres undefined), the PFA is -15 in the assay on Rattus norvegicus [5] and -64 with Rattus norvegicus [6].

Turning to `CC(=O)c1ccc(OCC(O)CCN2CCN(c3ccccc3)CC2)cc1.Cl.Cl` (centres undefined), the PFA in the assay with Rattus norvegicus [7] was -25.

As for `CC(C)(C)c1ccc(OCC(O)CCN2CCN(c3ccccc3)CC2)cc1.Cl` (centres undefined), the PFA was -39 in the assay on Rattus norvegicus [8] and -57 with Rattus norvegicus [9].

For `Cc1ccc(N2CCN(CCC(O)COc3ccc(F)cc3)CC2)cc1.Cl.Cl` (centres undefined), the PFA in the assay on Rattus norvegicus [10] is -41; in the assay on Rattus norvegicus [11], -77.

As to `O=C(O)/C=C\C(=O)O.c1ccc(OCCCCN2CCN(c3ccccc3)CC2)cc1`, the PFA in the assay with Rattus norvegicus [12] is recorded as -42.

Take `Cl.OC(CCN1CCN(c2ccc(Cl)cc2)CC1)COc1ccc(F)cc1` (centres undefined): the PFA with Rattus norvegicus [13] is reported as -8; in the assay with Rattus norvegicus [14], -73; in the assay on Rattus norvegicus [15] it was -87. The ED50 in the assay filed under Cavia porcellus came out at 7.85 mg/kg.

On to `Cc1ccc(N2CCN(CCC(O)COc3ccc(Cl)cc3)CC2)cc1.Cl` (centres undefined), for which the PFA was -54 in the assay on Rattus norvegicus [16], -60 in the assay with Rattus norvegicus [17] and -4 with Rattus norvegicus [18].

For `Cc1cc(OCC(O)CCN2CCN(c3ccccn3)CC2)ccc1Cl.Cl.Cl` (centres undefined), the PFA is given as -36 in the assay on Rattus norvegicus [19] and -79 in the assay on Rattus norvegicus [20].

Turning to `COc1ccc(N2CCN(CCC(O)COc3ccc(Cl)cc3)CC2)cc1.Cl.Cl` (centres undefined), the PFA is -40 with Rattus norvegicus [21] and -79 in the assay on Rattus norvegicus [20].

On to `OC(CCN1CCN(c2ccccc2)CC1)COc1ccc(Br)cc1` (centres undefined), for which the PFA with Rattus norvegicus [22] is on record as -56; in the assay with Rattus norvegicus [23], -20; in the assay with Rattus norvegicus [24], -49.

`OC(CCN1CCN(c2ccccc2Cl)CC1)COc1ccccc1` (centres undefined) yielded a PFA with Rattus norvegicus [25] of -27.

On to `CC(=O)c1ccc(N2CCN(CCC(O)COc3ccc(F)cc3)CC2)cc1` (centres undefined), for which the figures for the PFA in the assay on Rattus norvegicus [26] and in the assay with Rattus norvegicus [27] were -87 and -38, respectively.
